ChEMBL document CHEMBL1140692, “Toward the development of chemoprevention agents. Part II: Chemo-enzymatic synthesis and anti-inflammatory activities of a new class of 5-amino-2-substitutedphenyl-1,3-dioxacycloalkanes” (Bioorg Med Chem, 2007)

Legend:
[1] = Inhibition of bovine brain PKC; design: species or system Bos taurus
[2] = Permeability from apical to basolateral side of human Caco-2 cell membrane; assay type: ADME, cell-based
[3] = Permeability from basolateral to apical side of human Caco-2 cell membrane; assay type: ADME, cell-based
Caco-2 = assay: Ratio of permeability from apical to basolateral side over basolateral to apical side of human Caco-2 cell membrane; assay type: ADME, cell-based
Mus musculus [4] = assay: Gastrointestinal toxicity in mouse assessed as tail bleeding time at 200 mg/kg, po after 30 mins; assay type: organism-based; design: dose 200 mg/kg, route oral; settings: in vivo, 0.5 h
Outline: (§1)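 Male mice (18–22 g) are dosed orally and compared with an NS group. At 30, 45, 60 and 90 min after dosing, each mouse is restrained in a tube holder and a 2-mm cut is made on the tail. Blood is wiped away every 30 s until flow stops, and the time to cessation is recorded.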

Mus musculus [5] = assay: Gastrointestinal toxicity in mouse assessed as tail bleeding time at 200 mg/kg, po after 45 mins; assay type: organism-based; design: dose 200 mg/kg, route oral; settings: in vivo, 0.75 h; outline: as §1
Mus musculus [6] = assay: Gastrointestinal toxicity in mouse assessed as tail bleeding time at 200 mg/kg, po after 60 mins; assay type: organism-based; design: dose 200 mg/kg, route oral; settings: in vivo, 1 h; outline: as §1
Mus musculus [7] = assay: Gastrointestinal toxicity in mouse assessed as tail bleeding time at 200 mg/kg, po after 90 mins; assay type: organism-based; design: dose 200 mg/kg, route oral; settings: in vivo, 1.5 h; outline: as §1
Mus musculus [8] = assay: Antiinflammatory activity in Kunming mouse assessed as inhibition of xylene-induced ear edema at 5 mg/kg, po after […]rs; assay type: functional
Outline: (§2)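 Male Kunming mice receive the agent orally as a suspension in 0.5% CMC; the vehicle group gets CMC alone. After 30 min, 0.03 ml xylene is applied to both surfaces of the right ear, and the left ear serves as control. At 2 h, mice are killed and 7-mm ear punches are weighed. Edema is taken as right minus left punch weight, and inhibition is calculated versus vehicle. n = 11; ANOVA.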

Mus musculus [9] = assay: Antiinflammatory activity in Kunming mouse assessed as inhibition of xylene-induced ear edema at 10 mg/kg, po after […]rs; assay type: functional; outline: as §2
Mus musculus [10] = assay: Antiinflammatory activity in Kunming mouse assessed as inhibition of xylene-induced ear edema at 20 mg/kg, po after […]rs; assay type: functional; outline: as §2

| IC50 [1] | SMILES | Time (Mus musculus [4]) | Time (Mus musculus [5]) | Time (Mus musculus [6]) | Time (Mus musculus [7]) | further results |
| --- | --- | --- | --- | --- | --- | --- |
| 2850 µM | O=C(Cc1ccccc1)N[C@H]1CO[C@H](c2ccc([N+](=O)[O-])cc2)OC1 |  |  |  |  |  |
| 2710 µM | O=C(Cc1ccccc1)N[C@H]1CO[C@H](c2ccc(Cl)cc2)OC1 |  |  |  |  |  |
| 2900 µM | O=C(Cc1ccccc1)N[C@H]1CO[C@H](c2cccc([N+](=O)[O-])c2)OC1 |  |  |  |  |  |
|  | C[C@@H]1O[C@H](c2ccc(Cl)cc2)OC[C@H]1NC(=O)Cc1ccccc1 |  |  |  |  | Papp A→B [2]: 10.2 ×10⁻⁶ cm/s; Papp B→A [3]: 6.86 ×10⁻⁶ cm/s; Ratio (Caco-2): 1.48 |
|  | C[C@@H]1O[C@H](/C=C/c2ccccc2)OC[C@H]1NC(=O)Cc1ccccc1 |  |  |  |  | Papp A→B [2]: 8.8 ×10⁻⁶ cm/s; Papp B→A [3]: 7.15 ×10⁻⁶ cm/s; Ratio (Caco-2): 1.23 |
| 2920 µM | O=C(Cc1ccccc1)N[C@H]1CCO[C@H](c2ccc(Cl)cc2)OC1 |  |  |  |  |  |
| 2930 µM | O=C(Cc1ccccc1)N[C@H]1CCO[C@H](c2cccc([N+](=O)[O-])c2)OC1 |  |  |  |  |  |
| 2950 µM | O=C(Cc1ccccc1)N[C@H]1CCO[C@@H](c2ccc(Cl)cc2)OC1 |  |  |  |  |  |
|  | N[C@H]1CO[C@@H](c2ccccc2)OC1 | 119.2 s | 118.8 s | 117.6 s | 118.7 s |  |
| 2770 µM | O=C(Cc1ccccc1)N[C@H]1CO[C@@H](c2ccc([N+](=O)[O-])cc2)OC1 |  |  |  |  |  |
| 2810 µM | O=C(Cc1ccccc1)N[C@H]1CO[C@@H](c2cccc([N+](=O)[O-])c2)OC1 |  |  |  |  |  |
|  | C[C@@H]1O[C@@H](c2ccc([N+](=O)[O-])cc2)OC[C@H]1NC(=O)Cc1ccccc1 |  |  |  |  | Papp A→B [2]: 10.4 ×10⁻⁶ cm/s; Papp B→A [3]: 6.98 ×10⁻⁶ cm/s; Ratio (Caco-2): 1.49 |
|  | C[C@@H]1O[C@H](c2ccc([N+](=O)[O-])cc2)OC[C@H]1NC(=O)Cc1ccccc1 |  |  |  |  | Papp A→B [2]: 10.3 ×10⁻⁶ cm/s; Papp B→A [3]: 6.93 ×10⁻⁶ cm/s; Ratio (Caco-2): 1.49 |
|  | O=C(Cc1ccccc1)N[C@H]1CO[C@@H](/C=C/c2ccccc2)OC1 |  |  |  |  | Papp A→B [2]: 8.97 ×10⁻⁶ cm/s; Papp B→A [3]: 7.87 ×10⁻⁶ cm/s; Ratio (Caco-2): 1.14 |
|  | N[C@H]1CCCO[C@H](c2ccc(Cl)cc2)OC1 | 117.9 s | 118.7 s | 119.1 s | 118.3 s |  |
|  | N[C@H]1CCCO[C@H](c2ccc([N+](=O)[O-])cc2)OC1 | 118.6 s | 120.3 s | 118.5 s | 117.7 s |  |
|  | N[C@H]1CCCO[C@H](c2cccc([N+](=O)[O-])c2)OC1 | 117.8 s | 117.9 s | 121.5 s | 118 s |  |
|  | N[C@H]1CCCO[C@@H](c2ccc(Cl)cc2)OC1 | 119.4 s | 117.5 s | 118.4 s | 117.8 s |  |
|  | N[C@H]1CCCO[C@@H](c2cccc([N+](=O)[O-])c2)OC1 | 119.3 s | 118.2 s | 118.5 s | 119.3 s |  |
|  | N[C@H]1CCO[C@@H](c2ccc([N+](=O)[O-])cc2)OC1 | 117.8 s | 118.5 s | 117.9 s | 117.2 s |  |
|  | N[C@H]1CCO[C@@H](c2cccc([N+](=O)[O-])c2)OC1 | 120.1 s | 118.7 s | 118.5 s | 118.6 s |  |
|  | N[C@H]1CO[C@H](c2ccccc2)OC1 | 119.3 s | 119.2 s | 119.7 s | 119.6 s |  |
|  | C[C@@H]1O[C@@H](c2cccc([N+](=O)[O-])c2)OC[C@H]1N | 118.9 s | 119.2 s | 117.4 s | 118.3 s |  |
|  | N[C@H]1CO[C@H](c2ccc(Cl)cc2)OC1 | 119 s | 118.9 s | 118.7 s | 119.6 s |  |
|  | C[C@@H]1O[C@H](c2ccccc2)OC[C@H]1N | 118.7 s | 118.9 s | 118.6 s | 118.9 s |  |
|  | N[C@H]1CO[C@H](c2cccc([N+](=O)[O-])c2)OC1 | 118.8 s | 118 s | 118.4 s | 118.7 s |  |

| IC50 [1] | SMILES | Time (Mus musculus [4]) | Time (Mus musculus [5]) | Time (Mus musculus [6]) | Time (Mus musculus [7]) | further results |
| --- | --- | --- | --- | --- | --- | --- |
|  | Cc1ccc([C@H]2OC[C@@H](N)CO2)cc1 | 118.3 s | 119 s | 118.7 s | 118.4 s |  |
|  | N[C@H]1CO[C@@H](c2ccc([N+](=O)[O-])cc2)OC1 | 119.4 s | 118.7 s | 120.6 s | 119.4 s |  |
|  | C[C@@H]1O[C@@H](c2ccc(Cl)cc2)OC[C@H]1NC(=O)Cc1ccccc1 |  |  |  |  | Papp A→B [2]: 10.2 ×10⁻⁶ cm/s; Papp B→A [3]: 7 ×10⁻⁶ cm/s; Ratio (Caco-2): 1.46 |
|  | N[C@H]1CCO[C@@H](c2ccc(Cl)cc2)OC1 | 118.4 s | 119.6 s | 118.6 s | 119 s |  |
|  | N[C@H]1CCO[C@H](c2ccc([N+](=O)[O-])cc2)OC1 | 118.5 s | 119 s | 118.6 s | 117.9 s |  |
|  | N[C@H]1CCO[C@H](c2cccc([N+](=O)[O-])c2)OC1 | 117.9 s | 118.6 s | 119 s | 118.5 s |  |
|  | C[C@@H]1O[C@H](c2cccc([N+](=O)[O-])c2)OC[C@H]1N | 118.9 s | 118.2 s | 119.5 s | 118.2 s |  |
| 2690 µM | O=C(Cc1ccccc1)N[C@H]1CO[C@@H](c2ccc(Cl)cc2)OC1 |  |  |  |  |  |
|  | Cc1ccc([C@@H]2OC[C@@H](N)[C@H](C)O2)cc1 | 120.4 s | 118.5 s | 118.9 s | 117.7 s |  |
| 1140 µM | C[C@@H]1O[C@H](c2ccc(Cl)cc2)OC[C@H]1N | 119.6 s | 118.6 s | 118.7 s | 118.6 s | inhibition in vivo at 5 mg/kg (Mus musculus [8]): 29.8%; inhibition in vivo at 10 mg/kg (Mus musculus [9]): 46.2%; inhibition in vivo at 20 mg/kg (Mus musculus [10]): 67.9%; Papp A→B [2]: 11.7 ×10⁻⁶ cm/s; Papp B→A [3]: 6.88 ×10⁻⁶ cm/s; Ratio (Caco-2): 1.7 |
| 3010 µM | O=C(Cc1ccccc1)N[C@H]1CCO[C@@H](c2cccc([N+](=O)[O-])c2)OC1 |  |  |  |  |  |
|  | N[C@H]1CCO[C@H](c2ccc(Cl)cc2)OC1 | 117.9 s | 118.5 s | 119.2 s | 118.6 s |  |
|  | O=C(Cc1ccccc1)N[C@H]1CO[C@H](/C=C/c2ccccc2)OC1 |  |  |  |  | Papp A→B [2]: 8.86 ×10⁻⁶ cm/s; Papp B→A [3]: 7.32 ×10⁻⁶ cm/s; Ratio (Caco-2): 1.21 |
| 2860 µM | O=C(Cc1ccccc1)N[C@H]1CCO[C@H](c2ccc([N+](=O)[O-])cc2)OC1 |  |  |  |  |  |
| 2980 µM | O=C(Cc1ccccc1)N[C@H]1CCO[C@@H](c2ccc([N+](=O)[O-])cc2)OC1 |  |  |  |  |  |
|  | N[C@H]1CCCO[C@@H](c2ccc([N+](=O)[O-])cc2)OC1 | 118.6 s | 119 s | 118.4 s | 117.6 s |  |
| 930 µM | C[C@@H]1O[C@H](c2ccc([N+](=O)[O-])cc2)OC[C@H]1N | 117.8 s | 118.1 s | 118.8 s | 119 s | inhibition in vivo at 5 mg/kg (Mus musculus [8]): 40.1%; inhibition in vivo at 10 mg/kg (Mus musculus [9]): 56.7%; inhibition in vivo at 20 mg/kg (Mus musculus [10]): 77.9%; Papp A→B [2]: 12.9 ×10⁻⁶ cm/s; Papp B→A [3]: 6.9 ×10⁻⁶ cm/s; Ratio (Caco-2): 1.86 |
| 1620 µM | C[C@@H]1O[C@@H](C=Cc2ccccc2)OC[C@H]1N | 117.2 s | 118.6 s | 118.4 s | 119.2 s | inhibition in vivo at 20 mg/kg (Mus musculus [10]): 52.9%; Papp A→B [2]: 10.2 ×10⁻⁶ cm/s; Papp B→A [3]: 7.17 ×10⁻⁶ cm/s; Ratio (Caco-2): 1.43 |
| 1700 µM | C[C@@H]1O[C@H](C=Cc2ccccc2)OC[C@H]1N | 120.7 s | 120.2 s | 117.6 s | 117.7 s | inhibition in vivo at 20 mg/kg (Mus musculus [10]): 51.6%; Papp A→B [2]: 10.3 ×10⁻⁶ cm/s; Papp B→A [3]: 7.06 ×10⁻⁶ cm/s; Ratio (Caco-2): 1.46 |
|  | Cc1ccc([C@H]2OC[C@@H](N)[C@H](C)O2)cc1 | 120.9 s | 121 s | 119.8 s | 118.7 s |  |
|  | Cc1ccc([C@H]2OC[C@H](N)CO2)cc1 | 118.5 s | 119.2 s | 119.5 s | 117.8 s |  |
|  | N[C@H]1CO[C@H](c2ccc([N+](=O)[O-])cc2)OC1 | 119.5 s | 117.7 s | 118.6 s | 118.9 s |  |
|  | N[C@H]1CO[C@@H](c2ccc(Cl)cc2)OC1 | 118.5 s | 118.9 s | 120.9 s | 119.4 s |  |
|  | N[C@H]1CO[C@@H](c2cccc([N+](=O)[O-])c2)OC1 | 119.3 s | 118.2 s | 119.1 s | 120.2 s |  |
| 1100 µM | C[C@@H]1O[C@@H](c2ccc(Cl)cc2)OC[C@H]1N | 118.3 s | 118.9 s | 118.5 s | 118.7 s | inhibition in vivo at 5 mg/kg (Mus musculus [8]): 39.4%; inhibition in vivo at 10 mg/kg (Mus musculus [9]): 54.5%; inhibition in vivo at 20 mg/kg (Mus musculus [10]): 66.7%; Papp A→B [2]: 11.9 ×10⁻⁶ cm/s; Papp B→A [3]: 7.01 ×10⁻⁶ cm/s; Ratio (Caco-2): 1.7 |
